# Source: the M2OR odorant receptor database
# System: T1, A0A140T8K0
# T1 sequence (whole entry): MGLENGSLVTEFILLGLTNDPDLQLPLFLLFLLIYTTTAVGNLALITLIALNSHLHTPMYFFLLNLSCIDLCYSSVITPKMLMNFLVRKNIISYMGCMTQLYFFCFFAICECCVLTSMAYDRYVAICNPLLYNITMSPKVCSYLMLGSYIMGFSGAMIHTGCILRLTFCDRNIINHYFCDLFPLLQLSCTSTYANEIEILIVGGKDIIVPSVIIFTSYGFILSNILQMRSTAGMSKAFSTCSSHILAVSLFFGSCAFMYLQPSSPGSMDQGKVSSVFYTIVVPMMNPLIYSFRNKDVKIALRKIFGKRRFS
# Conditions: stereoisomer not certain
# How it was run: (§1)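 Transient luciferase assays in mammalian cell lines were common, though methods varied by source. The values come from published papers and their supplementary material, with extra details from the original authors when needed. Responsive refers to a measured signal the original authors judged statistically different from baseline, and non-responsive (inactive) to the remainder.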
# 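Note: active if original authors judged signal statistically different from baseline.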
row,SMILES,odorant receptor agonist call
1,CC(=O)OCC=C(C)C,inactive
2,CCCCCCCC(C)=O,inactive
3,CCCCC(=O)CC,inactive
4,CCOC(=O)C(C)C,inactive
5,CCCCCC=O,inactive
6,CCCCCCCCCO,inactive
7,CCCCCC(=O)CC,inactive
8,CCCCCCCCO,inactive
9,C1CCOC1,inactive
10,CCCCC(C)=O,inactive
11,CCCC(=O)C(C)=O,inactive
12,CCC(=O)C(=O)CC,inactive
13,CCc1occc(=O)c1O,inactive
14,CC12CCC(CC1=O)C2(C)C (stereo not given),inactive
15,COc1cc(C(=O)O)ccc1O,inactive
16,CC(=O)Oc1ccccc1,inactive
17,CCCCCCCCC(=O)O,inactive
18,CC(=O)OCc1ccccc1,inactive
19,OCCc1ccccc1,inactive

row,SMILES,odorant receptor agonist call
1,O=C1CCOc2ccccc21,inactive
2,O=C(O)C1CCC1,inactive
3,C=CCOC(=O)CCCCCC,inactive
4,CC(C)=CCCC(C)CCO (stereo not given),inactive
5,C=C(C)C1CCC(C)C(=O)C1 (stereo not given),inactive
6,CCCCCC1=C(C)CCC1=O,inactive
7,CC(C)=CCCC(C)=CCO,inactive
8,CCCCCOC(=O)CCCCC,inactive
9,CCC=CCCCCC=O,inactive
10,CCCC=O,inactive
11,c1ccccc1,inactive
12,O=C(c1ccccc1)c1ccccc1,inactive
13,CCCCCCCCS,inactive
14,CCCCCCC(C)=O,inactive
15,CCCCCCOC(C)=O,inactive
16,O=C([O-])CCCCCCC(=O)[O-].[H+].[H+],inactive
17,CSSCc1ccco1,inactive
18,CCCCCCCCCCO,inactive

# System: T2, A0A140T8K4
# T2 sequence (whole entry): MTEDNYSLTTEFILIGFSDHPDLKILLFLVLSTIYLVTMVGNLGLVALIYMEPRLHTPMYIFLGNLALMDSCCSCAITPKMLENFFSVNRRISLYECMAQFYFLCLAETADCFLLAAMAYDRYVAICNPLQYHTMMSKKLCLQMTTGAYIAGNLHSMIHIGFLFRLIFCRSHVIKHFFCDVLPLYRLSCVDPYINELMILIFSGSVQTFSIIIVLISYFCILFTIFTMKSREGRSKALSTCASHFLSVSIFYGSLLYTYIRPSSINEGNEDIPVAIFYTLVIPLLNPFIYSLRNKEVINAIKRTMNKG
# Conditions: stereoisomer not certain
# How it was run: as §1
row,SMILES,odorant receptor agonist call
1,CC(=O)OCC=C(C)C,inactive
2,CCCCCCCC(C)=O,inactive
3,CCCCC(=O)CC,inactive
4,CCOC(=O)C(C)C,inactive
5,CCCCCC=O,inactive
6,CCCCCCCCCO,inactive
7,CCCCCC(=O)CC,inactive
8,CCCCCCCCO,inactive
9,CCCCC(C)=O,inactive
10,CCCC(=O)C(C)=O,inactive
11,CCC(=O)C(=O)CC,inactive
12,CC12CCC(CC1=O)C2(C)C (stereo not given),inactive
13,COc1cc(C(=O)O)ccc1O,inactive
14,CC(=O)Oc1ccccc1,inactive
15,CCCCCCCCC(=O)O,inactive
16,CC(=O)OCc1ccccc1,inactive
17,O=C1CCOc2ccccc21,inactive
18,C=CCOC(=O)CCCCCC,inactive
19,CC(C)=CCCC(C)CCO (stereo not given),inactive
20,C=C(C)C1CCC(C)C(=O)C1 (stereo not given),active
21,CCCCCC1=C(C)CCC1=O,inactive
22,CC(C)=CCCC(C)=CCO,inactive
23,CCCCCOC(=O)CCCCC,inactive
24,c1ccccc1,inactive
25,O=C(c1ccccc1)c1ccccc1,inactive
26,CCCCCCCCS,inactive
27,CCCCCCC(C)=O,inactive
28,CCCCCCOC(C)=O,inactive
29,CCCCCCCCCCO,inactive

# System: T3, A0A1L1SVG7
# T3 sequence (whole entry): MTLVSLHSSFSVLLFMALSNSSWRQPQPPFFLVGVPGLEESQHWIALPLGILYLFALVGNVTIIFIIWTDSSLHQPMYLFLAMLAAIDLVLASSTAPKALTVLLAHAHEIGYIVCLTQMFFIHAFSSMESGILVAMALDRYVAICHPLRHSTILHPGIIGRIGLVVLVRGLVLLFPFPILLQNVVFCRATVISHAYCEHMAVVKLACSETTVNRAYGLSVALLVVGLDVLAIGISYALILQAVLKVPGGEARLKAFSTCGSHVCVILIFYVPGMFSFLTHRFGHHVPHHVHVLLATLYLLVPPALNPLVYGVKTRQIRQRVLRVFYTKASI
# Conditions: stereoisomer not certain
# How it was run: as §1
row,SMILES,odorant receptor agonist call
1,CC(=O)OCC=C(C)C,inactive
2,CCCCCCCC(C)=O,inactive
3,CCCCC(=O)CC,inactive
4,CCOC(=O)C(C)C,inactive
5,CCCCCC=O,inactive
6,CCCCCCCCCO,inactive
7,CCCCCC(=O)CC,inactive
8,CCCCCCCCO,inactive
9,CCCCC(C)=O,inactive
10,CCCC(=O)C(C)=O,inactive
11,CCC(=O)C(=O)CC,inactive
12,CC12CCC(CC1=O)C2(C)C (stereo not given),inactive
13,COc1cc(C(=O)O)ccc1O,inactive
14,CC(=O)Oc1ccccc1,inactive
15,CCCCCCCCC(=O)O,active
16,CC(=O)OCc1ccccc1,inactive
17,O=C1CCOc2ccccc21,inactive
18,C=CCOC(=O)CCCCCC,inactive
19,CC(C)=CCCC(C)CCO (stereo not given),inactive
20,C=C(C)C1CCC(C)C(=O)C1 (stereo not given),inactive
21,CCCCCC1=C(C)CCC1=O,inactive
22,CC(C)=CCCC(C)=CCO,inactive
23,CCCCCOC(=O)CCCCC,inactive
24,c1ccccc1,inactive
25,O=C(c1ccccc1)c1ccccc1,inactive
26,CCCCCCCCS,inactive
27,CCCCCCC(C)=O,inactive
28,CCCCCCOC(C)=O,inactive
29,CCCCCCCCCCO,inactive
